Source: ChEMBL document CHEMBL1129331, “Synthesis and physicochemical, biological, and pharmacological properties of new bile acids amidated with cyclic amino acids” (J Med Chem, 1996)
Converted amounts (≈) assume the structure as drawn.

Columns and labels:
Rattus norvegicus [1] = experiment: Secretion of Bile acids in Bile Fistula rats after the iv administration of compound, expressed as the residual secretion rate; type: ADME, organism-based; settings: in vivo
Outline: (§1)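 Male Sprague-Dawley rats (300-330 g), urethane-anesthetized, bile duct cannulated. After 1 h baseline, sodium salt infused via femoral vein at 10 μmol/min/kg for 1 h; bile collected at 15-min intervals for 3 h. Flow measured gravimetrically; bile acids, cholesterol and phospholipid measured enzymatically. Smax and Tmax read from secretion-time plots; Rs is the rate at hour 3. Mean ± SD, n=6.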

Rattus norvegicus [2] = experiment: Secretion of Bile in Bile Fistula rats after the iv administration of compound, expressed as the residual secretion rate i; type: ADME, organism-based; settings: in vivo; outline: as §1
Rattus norvegicus [3] = experiment: Secretion of cholesterol in Bile Fistula rats after the iv administration of compound, expressed as the residual secretion rate; type: ADME, organism-based; settings: in vivo; outline: as §1
Rattus norvegicus [4] = experiment: Secretion of phospholipid in Bile Fistula rats after the iv administration of compound, expressed as the residual secretion rate i; type: ADME, organism-based; settings: in vivo; outline: as §1
[5] = Water solubility was determined; type: ADME; settings: read-out: WS
Outline: (§2)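 Protonated form; measured on saturated solutions at pH 1.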

Rattus norvegicus [6] = experiment: Alkaline phosphatase in Bile Fistula rats after iv coinfusion of TCDCA and compound.; type: ADME, organism-based; settings: in vivo
Outline: (§3)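 Bile fistula Sprague-Dawley rats (200-250 g). TCDCA and test bile acid given as sodium salts, coinfused via jugular vein, each at 8 μmol/min/kg for 1 h. Bile collected at 30-min intervals for 3 h. Calcium, ALP and LDH in bile measured enzymatically; bile acid composition by HPLC (65% methanol, 15 mM ammonium acetate, pH 5.4). Mean ± SD.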

Rattus norvegicus [7] = experiment: Lactate dehydrogenase in Bile Fistula rats after iv coinfusion of TCDCA and compound.; type: ADME, organism-based; settings: in vivo; outline: as §3
[8] = Critical Micellar concentration was determined; type: ADME
Outline: (§4)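 Measured in water from surface tension, using the maximum bubble-pressure method.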

Rattus norvegicus [9] = experiment: Bile flow in Bile Fistula rats after iv coinfusion of TCDCA and compound.; type: ADME, organism-based; settings: in vivo; outline: as §3
Rattus norvegicus [10] = experiment: Calcium output in Bile Fistula rats after iv coinfusion of TCDCA and compound.; type: ADME, organism-based; settings: in vivo; outline: as §3
Rattus norvegicus [11] = experiment: Maximum biliary secretion rate of TCDCA after iv coinfusion in Bile fistula rats.; type: ADME, organism-based; settings: in vivo; outline: as §3
Rattus norvegicus [12] = experiment: Maximum biliary secretion rate of bile acids after iv coinfusion in Bile fistula rats.; type: ADME, organism-based; settings: in vivo; outline: as §3
Rattus norvegicus [13] = experiment: Secretion of Bile acids in Bile Fistula rats after the iv administration of compound, expressed as the maximum secretion rate i; type: ADME, organism-based; settings: in vivo; outline: as §1
Rattus norvegicus [14] = experiment: Secretion of Bile in Bile Fistula rats after the iv administration of compound, expressed as the maximum secretion rate; type: ADME, organism-based; settings: in vivo; outline: as §1
Rattus norvegicus [15] = experiment: Secretion of cholesterol in Bile Fistula rats after the iv administration of compound, expressed as the maximum secretion rate i; type: ADME, organism-based; settings: in vivo; outline: as §1
Rattus norvegicus [16] = experiment: Secretion of phospholipid in Bile Fistula rats after the iv administration of compound, expressed as the maximum secretion rate i; type: ADME, organism-based; settings: in vivo; outline: as §1
[17] = Relative lipophilicity was determined; type: physicochemical; settings: C-18 reverse phase HPLC
Outline: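 C-18 reverse-phase HPLC run isocratically at 0.9 mL/min. Mobile phase 65% (v/v) aqueous methanol with 2 mM ammonium acetate, pH 7, so that all bile acids are fully ionized.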

cholylglycine hydrolase = experiment: The compound was incubated with cholylglycine hydrolase and tested for determining the stability towards C-24 Deamination; type: ADME; settings: cholylglycine hydrolase
[18] = (§5) The compound was incubated with human stools and tested for determining the stability towards 7-dehydroxylation; type: ADME, organism-based
Outline: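 Homogenized fresh human stool (500 mg) in 5 mL chopped meat-glucose medium; bile acid added at 0.05 mM final; 37 °C. Sampled at 0–72 h and stopped with 30% KOH. Bile acids recovered by C-18 solid-phase extraction, then analyzed by TLC and by HPLC with 75% methanol/15 mM ammonium acetate, pH 5.4.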

[19] = (§6) Partition coefficient (logP); type: physicochemical; settings: octanol/water
Outline: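 Octanol/water partition coefficient of the protonated species, calculated rather than measured.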

[20] = Acidity constant was determined; type: ADME
[21] = Critical micellar pH was determined
Outline: (§7)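 20 mL of 50 mM bile salt solution titrated with 0.1 M HCl. CMpH is taken as the pH at which precipitate of the protonated form is first seen by turbidity at 500 nm. Confirmed by back-titration with 0.1 M NaOH until the suspension clears.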

[22] = Critical Micellar concentration of the compound. was determined; type: ADME; outline: as §4
[23] = Water solubility of the compound. was determined; type: ADME; settings: read-out: S; outline: as §2
[24] = Acidity constant of the compound. was determined; type: ADME
[25] = Critical micellar pH of the compound. was determined; outline: as §7
Rattus norvegicus [26] = experiment: Secretion of phospholipid in Bile Fistula rats after the iv administration of compound, expressed as the residual secretion rate; type: ADME, organism-based; settings: in vivo
Outline: (§8)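 Anaesthetised (ethyl carbamate) male Sprague-Dawley rats, 300-330 g, bile duct cannulated; after 1 h baseline, bile acid sodium salts infused via femoral vein at 10 μmol/min/kg for 1 h. Bile collected 3 h at 15 min intervals; flow gravimetric; BA, cholesterol, phospholipid by enzymatic assays. Smax, Tmax from secretion-vs-time plots; Rs = rate at third hour. n=6, mean ± SD.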

Rattus norvegicus [27] = experiment: Maximum biliary secretion rate of TCDCA after iv confusion in Bile fistula rats.; type: ADME, organism-based; settings: in vivo
Rattus norvegicus [28] = experiment: Maximum biliary secretion rate of bile acids after iv confusion in Bile fistula rats.; type: ADME, organism-based; settings: in vivo
Rattus norvegicus [29] = experiment: Secretion of Bile acids in Bile Fistula rats after the iv administration of compound, expressed as the maximum secretion rate; type: ADME, organism-based; settings: in vivo; outline: as §8
Rattus norvegicus [30] = experiment: Secretion of phospholipid in Bile Fistula rats after the iv administration of compound, expressed as the maximum secretion rate; type: ADME, organism-based; settings: in vivo; outline: as §8
[31] = as §6; type: physicochemical; settings: octanol/water; remark: listed apart in the source
[32] = as §5; type: ADME, organism-based; remark: listed apart in the source
Outline: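 Homogenised fresh human stool (500 mg) in 5 mL chopped meat-glucose medium with bile acid at 0.05 mM final, incubated at 37 °C; stopped with 30% KOH at 0, 4, 8, 16, 20, 24 and 72 h. Supernatant extracted on C-18 solid phase, analysed by TLC and HPLC (aqueous methanol 75%, 15 mM ammonium acetate, apparent pH 5.4).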

Rattus norvegicus [33] = experiment: Secretion of Bile in Bile Fistula rats after the iv administration of compound, expressed as the residual secretion rate; type: ADME, organism-based; settings: in vivo; outline: as §8

| Structure (SMILES) | Rs (Rattus norvegicus [1]) | Rs (Rattus norvegicus [2]) [mL/h/kg] | Rs (Rattus norvegicus [3]) [nM/min/kg] | Rs (Rattus norvegicus [4]) [µM/min/kg] | solubility [5] [µM] | [ALP]max (Rattus norvegicus [6]) [IU/L] | [LDH]max (Rattus norvegicus [7]) [UI l-1] | CMC [8] [mM] | Smax (Rattus norvegicus [9]) [mL/h/kg] | Smax (Rattus norvegicus [10]) | Smax (Rattus norvegicus [11]) [µM/min/kg] | Smax (Rattus norvegicus [12]) [µM/min/kg] | Smax (Rattus norvegicus [13]) [µM/min/kg] | Smax (Rattus norvegicus [14]) [mL/h/kg] | Smax (Rattus norvegicus [15]) [nM/min/kg] | Smax (Rattus norvegicus [16]) [µM/min/kg] | rK [17] | half-life (cholylglycine hydrolase) [h] | logP [19] | CMpH [21] | other results |
| --- | --- | --- | --- | --- | --- | --- | --- | --- | --- | --- | --- | --- | --- | --- | --- | --- | --- | --- | --- | --- | --- |
| CC(CCC(=O)N1C[C@@H](O)C[C@@H]1C(=O)O)C1CC[C@H]2[C@@H]3[C@@H](O)CC4C[C@H](O)CC[C@]4(C)[C@H]3CC[C@]12C (some centres not stated) | 0.9 µM/min/kg | 2.76 | 31 | 0.12 | 250 (≈ 126 µg/mL) | 31 | 10 | 10 | 5.4 | 0.37 µM/min/kg | 4.98 | 3.27 | 6.3 | 5.82 | 68 | 0.25 | 0.6 | > 72 | 3.59 | 4.7 | half-life [18]: > 72 h; pKa [20]: 3.1 |
| C[C@H](CCC(=O)O)[C@H]1CC[C@H]2[C@@H]3C[C@H](O)[C@@H]4C[C@H](O)CC[C@]4(C)[C@H]3CC[C@]12C [HYODEOXYCHOLIC_ACID] | – | – | – | – | – | – | – | – | – | – | – | – | – | – | – | – | 0.89 | – | 4.27 | – | CMC [22]: 14 mM; solubility [23]: 15 µM (≈ 5.89 µg/mL); pKa [24]: 5; CMpH [25]: 8.1 |
| C[C@H](CCC(=O)O)[C@H]1CC[C@H]2[C@@H]3[C@@H](O)C[C@@H]4C[C@H](O)CC[C@]4(C)[C@H]3CC[C@]12C [URSODIOL] | 0.0008 µM/min/g | – | 24 | – | 8 (≈ 3.14 µg/mL) | 217 | 115 | – | 4.32 | 0.00018 µM/min/g | – | – | – | 6.96 | 55 | – | 1 | – | – | 8.4 | Rs (Rattus norvegicus [26]): 0.00012 µM/min/g; CMC [22]: 26 mM; Smax (Rattus norvegicus [27]): 1.56 µM/min/kg; Smax (Rattus norvegicus [28]): 1.72 µM/min/kg; Smax (Rattus norvegicus [29]): 0.0042 µM/min/g; Smax (Rattus norvegicus [30]): 0.00026 µM/min/g; logP [31]: 5.69; half-life [32]: 2 h; Rs (Rattus norvegicus [33]): 2.82 mL/h/kg |
| CC(CCC(=O)N1CCC[C@H]1C(=O)O)C1CC[C@H]2[C@@H]3[C@@H](O)CC4C[C@H](O)CC[C@]4(C)[C@H]3CC[C@]12C (some centres not stated) | 1.6 µM/min/kg | 3.06 | 28 | 0.09 | 59 (≈ 28.9 µg/mL) | 30 | 71 | 7 | 5.82 | 0.38 µM/min/kg | 3.64 | 2.07 | 7.9 | 3.9 | 52 | 0.2 | 0.92 | > 72 | 4.41 | 6 | half-life [18]: > 72 h; pKa [20]: 3.9 |
| CC(CCC(=O)N1CCC[C@@H]1C(=O)O)C1CC[C@H]2[C@@H]3[C@@H](O)CC4C[C@H](O)CC[C@]4(C)[C@H]3CC[C@]12C (some centres not stated) | 0.9 µM/min/kg | 3 | 31 | 0.11 | 113 (≈ 55.3 µg/mL) | 32 | 16 | 15 | 5.16 | 0.42 µmol/min/kg | 5.43 | 3.22 | 6 | 5.4 | 55 | 0.28 | 1.25 | > 72 | 5.83 | 6 | half-life [18]: > 72 h; pKa [20]: 3.9 |
